Source: ChEMBL document CHEMBL3396946, “Design, synthesis and pharmacological evaluation of N-[4-(4-(alkyl/aryl/heteroaryl)-piperazin-1-yl)-phenyl]-carbamic acid ethyl ester derivatives as novel anticonvulsant agents” (Bioorg Med Chem Lett, 2015)
The source made the active and inactive calls. The calls are words filed in the database; no cut-off is given here.

Key:
Mus musculus [1] = experiment: Anticonvulsant activity in Swiss albino mouse assessed as reduction in electrical stimulus-induced seizures at 300 mg/kg, ip after 0.5 hrs by maximal electroshock seizure test; format: functional, organism-based; parameters: dose 300 mg/kg
Summary of the method: (§1)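 Adult male Swiss albino mice; test agents given i.p. at 30, 100 and 300 mg/kg, with animals examined 0.5 h and 4.0 h after injection. Value is the minimal dose protecting half or more of the mice; a dash means no activity at 300 mg/kg.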

Mus musculus [2] = experiment: Anticonvulsant activity in Swiss albino mouse assessed as reduction in clonic seizures at 300 mg/kg, ip after 0.5 hrs by subcutaneous pentylenetetrazole seizure test; format: functional, organism-based; parameters: dose 300 mg/kg; summary of the method: as §1
Mus musculus [3] = experiment: Anticonvulsant activity in intraperitoneally dosed Swiss albino mouse assessed as reduction in electrical stimulus-induced seizures after 4 hrs by maximal electroshock seizure test; format: functional; summary of the method: as §1
[4] = Neurological toxicity in intraperitoneally dosed Swiss albino mouse assessed as motor impairment after 0.5 hrs by rotarod test; format: organism-based; settings: in vivo, ip, read-out: MTD50
Mus musculus [5] = experiment: Anticonvulsant activity in intraperitoneally dosed Swiss albino mouse assessed as reduction in clonic seizures after 4 hrs by subcutaneous pentylenetetrazole seizure test; format: functional; summary of the method: as §1
[6] = Neurological toxicity in intraperitoneally dosed Swiss albino mouse assessed as motor impairment after 4 hrs by rotarod test; format: organism-based; settings: in vivo, ip, read-out: MTD50
Mus musculus [7] = experiment: Anticonvulsant activity in intraperitoneally dosed Swiss albino mouse assessed as reduction in electrical stimulus-induced seizures after 0.5 hrs by maximal electroshock seizure test; format: functional; summary of the method: as §1
Mus musculus [8] = experiment: Anticonvulsant activity in Swiss albino mouse assessed as reduction in clonic seizures at 300 mg/kg, ip after 4 hrs by subcutaneous pentylenetetrazole seizure test; format: functional, organism-based; parameters: dose 300 mg/kg; summary of the method: as §1
Mus musculus [9] = experiment: Neurological toxicity in Swiss albino mouse assessed as motor impairment at 300 mg/kg, ip after 4 hrs by rotarod test; format: organism-based; parameters: dose 300 mg/kg, route intraperitoneal; settings: in vivo
Summary of the method: (§2)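 Adult male Swiss albino mice dosed i.p. at 30, 100 and 300 mg/kg, examined at 0.5 h and 4.0 h. Neurotoxicity is scored as failure to hold onto the rotating rod, with three successive trials. Value is the minimal dose active in half or more of the mice.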

Mus musculus [10] = experiment: Anticonvulsant activity in Swiss albino mouse assessed as reduction in electrical stimulus-induced seizures at 300 mg/kg, ip after 4 hrs by maximal electroshock seizure test; format: functional, organism-based; parameters: dose 300 mg/kg; summary of the method: as §1
Mus musculus [11] = experiment: Neurological toxicity in Swiss albino mouse assessed as motor impairment at 300 mg/kg, ip after 0.5 hrs by rotarod test; format: organism-based; parameters: dose 300 mg/kg, route intraperitoneal; settings: in vivo; summary of the method: as §2
Mus musculus [12] = experiment: (§3) Anticonvulsant activity in Swiss albino mouse model of pentylenetetrazole-induced kindling related chronic epilepsy assessed as reduction in incidence and seizure severity score by at 30 mg/kg, ip administered daily for 5 weeks followed by injection of 30 mg/kg, ip PTZ on every alternate day till full kindling development; format: functional, organism-based
Summary of the method: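 Adult Swiss albino male mice, randomised to seven groups (n = 8; PTZ group n = 9). Test drug given i.p. over 35 days, with PTZ 30 mg/kg i.p. on alternate days for 5 weeks. Seizures scored visually each week. Mean score ± SEM compared by ANOVA with Tukey's test.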

Mus musculus [13] = experiment: Anticonvulsant activity in intraperitoneally dosed Swiss albino mouse assessed as reduction in clonic seizures after 0.5 hrs by subcutaneous pentylenetetrazole seizure test; format: functional; summary of the method: as §1
Mus musculus [14] = experiment: Toxicity in Swiss albino mouse assessed as induction of myoclonic jerks at 300 mg/kg, ip after 0.5 hrs during subcutaneous pentylenetetrazole seizure test; format: organism-based; parameters: dose 300 mg/kg
Mus musculus [15] = experiment: (§4) Reduction in nitric oxide level in brain of Swiss albino mouse model of pentylenetetrazole-induced kindling related chronic epilepsy at 10 to 30 mg/kg, ip administered daily for 5 weeks followed by injection of 30 mg/kg, ip PTZ on every alternate day till full kindling development by Griess reagent based assay; format: functional, organism-based
Summary of the method: (§5)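 PTZ-kindled mice (30 mg/kg i.p. on alternate days for 5 weeks) receive i.p. treatment (5, 10, 20, 30 mg/kg) for 35 days. At the end, mice are killed under ether and brains stored at -20 °C for up to 10 h. Readouts are GSH (µg/g wet tissue), MDA (nmol/µg protein), GSH-Px (U/g protein) and NO (µmol/g protein). n = 8 per group (PTZ group n = 6); mean ± SEM, ANOVA with Tukey's test.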

Mus musculus [16] = experiment: as §3, with “reduction in seizure severity” for “reduction in incidence and seizure severity”, “by at 10 to 30 mg/kg,” for “by at 30 mg/kg,”; format: functional, organism-based
Summary of the method: (§6)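 Adult male Swiss albino mice are randomised into seven groups (n = 8; n = 9 for PTZ-only). Treatment is i.p. for 35 days. PTZ is given at 30 mg/kg i.p. on alternate days for 5 weeks. Control mice receive saline; phenobarbital 30 mg/kg i.p. is the reference. Seizure score is rated visually each week. Data are mean ± SEM, ANOVA with Tukey's test.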

Mus musculus [17] = experiment: as §4, with “Increase” for “Reduction”, “GSH” for “nitric oxide”, “5” for “10”, “Ellman's” for “Griess”; format: functional, organism-based; summary of the method: as §5
Mus musculus [18] = experiment: Increase in GSH-Px level in brain of Swiss albino mouse model of pentylenetetrazole-induced kindling related chronic epilepsy at 5 to 30 mg/kg, ip administered daily for 5 weeks followed by injection of 30 mg/kg, ip PTZ on every alternate day till full kindling development; format: functional, organism-based; summary of the method: as §5
Mus musculus [19] = experiment: as §3, with “in” for “in incidence and”, “at 5” for “at 30”; format: functional, organism-based; summary of the method: as §6
Mus musculus [20] = experiment: Reduction in MDA level in brain of Swiss albino mouse model of pentylenetetrazole-induced kindling related chronic epilepsy at 5 to 30 mg/kg, ip administered daily for 5 weeks followed by injection of 30 mg/kg, ip PTZ on every alternate day till full kindling development by spectrophotometry; format: functional, organism-based; summary of the method: as §5
Mus musculus [21] = experiment: as §4, with “5” for “10 to 30”; format: functional, organism-based; summary of the method: as §5
Mus musculus [22] = experiment: Toxicity in Swiss albino mouse assessed as induction of death following tonic extension at 300 mg/kg, ip after 0.5 hrs during maximal electroshock seizure test; format: organism-based; parameters: dose 300 mg/kg, route intraperitoneal; settings: in vivo
Mus musculus [23] = experiment: Toxicity in Swiss albino mouse assessed as induction of sedation at 100 mg/kg, ip after 0.5 hrs during maximal electroshock seizure test; format: organism-based; parameters: dose 100 mg/kg, route intraperitoneal; settings: in vivo
Mus musculus [24] = experiment: Toxicity in Swiss albino mouse assessed as induction of sedation at 300 mg/kg, ip after 0.5 hrs during subcutaneous pentylenetetrazole seizure test; format: organism-based; parameters: dose 300 mg/kg
Mus musculus [25] = experiment: Toxicity in Swiss albino mouse assessed as induction of myoclonic jerks at 100 mg/kg, ip after 0.5 hrs during subcutaneous pentylenetetrazole seizure test; format: organism-based; parameters: dose 100 mg/kg
Mus musculus [26] = experiment: Toxicity in Swiss albino mouse assessed as induction of myoclonic jerks at 100 mg/kg, ip after 4 hrs during subcutaneous pentylenetetrazole seizure test; format: organism-based; parameters: dose 100 mg/kg
Mus musculus [27] = experiment: Toxicity in Swiss albino mouse assessed as induction of death following tonic extension at 300 mg/kg, ip after 4 hrs during maximal electroshock seizure test; format: organism-based; parameters: dose 300 mg/kg, route intraperitoneal; settings: in vivo

Row | Compound | Activity (Mus musculus [1]) | Activity (Mus musculus [2]) | MED50 (Mus musculus [3]) [mg/kg] | MED50 (Mus musculus [5]) [mg/kg] | MED50 (Mus musculus [7]) [mg/kg] | Activity (Mus musculus [8]) | Activity (Mus musculus [9]) | Activity (Mus musculus [10]) | Activity (Mus musculus [11]) | MED50 (Mus musculus [13]) [mg/kg] | other results
1 | CCOC(=O)Nc1ccc(N2CCN(C(=O)c3ccccc3)CC2)cc1 | inactive | inactive | 100 | 300 | – | – | – | – | – | – | TD50 at 0.5 h [4]: 300 mg/kg; TD50 at 4 h [6]: 300 mg/kg
2 | O=C1NC(=O)C(c2ccccc2)(c2ccccc2)N1 [PHENYTOIN] | – | inactive | 30 | – | 30 | inactive | – | – | – | – | –
3 | CCOC(=O)Nc1ccc(N2CCN(c3ccc(OC)cc3)CC2)cc1 | – | inactive | – | 100 | 100 | – | Non-toxic | inactive | Non-toxic | – | –
4 | CCOC(=O)Nc1ccc(N2CCN(CC)CC2)cc1 | inactive | inactive | – | – | – | inactive | Non-toxic | inactive | Non-toxic | – | –
5 | CCC1(c2ccccc2)C(=O)NC(=O)NC1=O | – | – | – | – | – | – | – | – | – | – | Activity (Mus musculus [12]): Active
6 | CCOC(=O)Nc1ccc(N2CCN(c3ccc(F)cc3)CC2)cc1 | inactive | inactive | 300 | – | – | inactive | Non-toxic | inactive | Non-toxic | – | –
7 | CCOC(=O)Nc1ccc(N2CCN(C(c3ccccc3)c3ccccc3)CC2)cc1 | inactive | inactive | 300 | 300 | – | – | Non-toxic | – | Non-toxic | – | –
8 | CCOC(=O)Nc1ccc(N2CCN(Cc3ccc4c(c3)OCO4)CC2)cc1 | inactive | – | – | – | – | inactive | Non-toxic | inactive | Non-toxic | 300 | Activity (Mus musculus [14]): Toxic
9 | CCC1(C)CC(=O)NC1=O (stereo not drawn) [ETHOSUXIMIDE] | inactive | – | – | 300 | – | – | Non-toxic | inactive | Non-toxic | 100 | –
10 | CCOC(=O)Nc1ccc(N2CCN(c3ccc(C(C)=O)cc3)CC2)cc1 | – | – | 100 | 100 | 30 | – | Non-toxic | – | Non-toxic | 100 | Activity (Mus musculus [15]): Active; Activity (Mus musculus [16]): Active; Activity (Mus musculus [17]): Active; Activity (Mus musculus [18]): Active; Activity (Mus musculus [19]): Active; Activity (Mus musculus [20]): Active; Activity (Mus musculus [21]): inactive
11 | CCOC(=O)Nc1ccc(N2CCN(c3ncccn3)CC2)cc1 | – | inactive | 300 | – | 100 | inactive | Non-toxic | – | Non-toxic | – | Activity (Mus musculus [22]): Toxic
12 | CCOC(=O)Nc1ccc(N2CCN(c3ccc(C(F)(F)F)cc3)CC2)cc1 | – | – | – | – | 100 | inactive | – | inactive | – | 300 | Activity (Mus musculus [23]): Toxic; Activity (Mus musculus [24]): Toxic
13 | CCCC(CCC)C(=O)O [VALPROIC ACID] | inactive | inactive | – | 300 | – | – | Non-toxic | inactive | Non-toxic | – | –
14 | CCOC(=O)Nc1ccc(N2CCN(C)CC2)cc1 | inactive | inactive | – | – | – | inactive | Non-toxic | inactive | Non-toxic | – | –
15 | CCOC(=O)Nc1ccc(N2CCN(Cc3ccccc3)CC2)cc1 | – | inactive | 100 | – | 100 | inactive | Non-toxic | – | Non-toxic | – | –
16 | CCOC(=O)Nc1ccc(N2CCN(c3ccc(C)cc3)CC2)cc1 | – | – | 100 | – | 30 | inactive | – | – | – | 100 | Activity (Mus musculus [25]): Toxic; TD50 at 0.5 h [4]: 100 mg/kg; TD50 at 4 h [6]: 100 mg/kg
17 | CCOC(=O)Nc1ccc(N2CCN(C(c3ccc(F)cc3)c3ccc(F)cc3)CC2)cc1 | inactive | inactive | 300 | 100 | – | – | Non-toxic | – | Non-toxic | – | Activity (Mus musculus [26]): Toxic
18 | CCOC(=O)Nc1ccc(N2CCN(c3ccccc3)CC2)cc1 | – | – | 300 | 300 | 30 | – | Non-toxic | – | Non-toxic | 300 | –
19 | CCOC(=O)Nc1ccc(N2CCN(C(=O)c3ccco3)CC2)cc1 | inactive | inactive | 100 | – | – | inactive | Non-toxic | – | Non-toxic | – | –
20 | CCOC(=O)Nc1ccc(N2CCN(c3ccccn3)CC2)cc1 | – | inactive | 100 | – | 100 | inactive | – | – | – | – | TD50 at 0.5 h [4]: 100 mg/kg; TD50 at 4 h [6]: 100 mg/kg
21 | CCOC(=O)Nc1ccc(N2CCN(c3ccc(Cl)cc3)CC2)cc1 | – | – | 300 | 100 | 100 | – | – | – | – | 100 | Activity (Mus musculus [23]): Toxic
22 | NC(=O)N1c2ccccc2C=Cc2ccccc21 [CARBAMAZEPINE] | – | – | 100 | 300 | 30 | – | – | – | – | 100 | TD50 at 0.5 h [4]: 100 mg/kg; TD50 at 4 h [6]: 300 mg/kg
23 | CCOC(=O)Nc1ccc(N2CCN(c3ccncc3)CC2)cc1 | – | inactive | 300 | – | 100 | inactive | – | – | – | – | TD50 at 0.5 h [4]: 300 mg/kg; Activity (Mus musculus [27]): Toxic; TD50 at 4 h [6]: 100 mg/kg
